Experimental data reported in ChEMBL document CHEMBL4041491, “Imidazo[1,2-a]pyrazin-8-amine core for the design of new adenosine receptor antagonists: Structural exploration to target the A3 and A2A subtypes” (Eur J Med Chem, 2017).

Assays:
[1] = molecular target: T1, Adenosine receptor A2b (Homo sapiens) (UniProt P29275); experiment: Antagonist activity at human A2B receptor expressed in CHO cells assessed as inhibition of NECA-stimulated cAMP production at 1 uM by [3H]cAMP competition binding based scintillation counting method relative to control; format: functional, cell-based
T1 sequence (whole entry): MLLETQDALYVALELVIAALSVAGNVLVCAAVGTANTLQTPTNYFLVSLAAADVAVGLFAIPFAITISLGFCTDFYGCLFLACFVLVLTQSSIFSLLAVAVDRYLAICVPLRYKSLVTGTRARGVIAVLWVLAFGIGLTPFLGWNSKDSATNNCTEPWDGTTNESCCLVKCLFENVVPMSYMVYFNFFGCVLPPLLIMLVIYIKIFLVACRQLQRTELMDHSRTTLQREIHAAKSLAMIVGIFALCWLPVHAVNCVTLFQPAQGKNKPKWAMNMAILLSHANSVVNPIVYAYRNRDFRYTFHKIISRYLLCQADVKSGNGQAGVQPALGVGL
How it was run: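 Transfected CHO cells (1 × 10^6/assay) in buffered saline pH 7.4 with adenosine deaminase 2 IU/ml and Ro 20-1724, preincubated 10 min at 37 °C. Test compound at 1 μM against 200 nM NECA-stimulated cAMP. TCA stop, ether extraction, cAMP measured by [3H]cAMP competition binding to bovine adrenal binding protein. Result given as percent inhibition.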

Adenosine receptor A2a [2] = molecular target: T2, Adenosine receptor A2a (Homo sapiens, UniProt P29274); experiment: Displacement of [3H]ZM241385 from human adenosine A2A receptor expressed in CHO cell membranes at 1 uM after 60 mins by scintillation counting method relative to control
T2 sequence (P29274 whole entry): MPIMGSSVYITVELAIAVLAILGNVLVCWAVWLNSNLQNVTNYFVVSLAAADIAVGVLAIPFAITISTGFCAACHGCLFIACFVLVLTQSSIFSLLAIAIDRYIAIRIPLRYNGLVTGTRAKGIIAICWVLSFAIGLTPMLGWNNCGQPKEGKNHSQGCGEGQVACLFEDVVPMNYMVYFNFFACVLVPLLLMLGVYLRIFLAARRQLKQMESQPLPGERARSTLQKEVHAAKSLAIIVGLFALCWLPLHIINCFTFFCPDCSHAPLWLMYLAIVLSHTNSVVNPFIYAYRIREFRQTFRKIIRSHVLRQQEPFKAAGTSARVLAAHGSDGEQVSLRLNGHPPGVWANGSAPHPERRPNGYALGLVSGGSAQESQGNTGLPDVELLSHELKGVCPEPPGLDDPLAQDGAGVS
How it was run: (§1)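 hA2A CHO membranes (50 µg protein) with 1 nM [3H]ZM241385 in 50 mM Tris HCl, 10 mM MgCl2, pH 7.4, 60 min at 4 °C. Six to eight antagonist concentrations, or 1 µM for percent inhibition. Nonspecific binding with 1 µM ZM241385. Ki via Cheng–Prusoff, four assays in duplicate, means ± SEM.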

Adenosine receptor A3 [3] = molecular target: T3, Adenosine receptor A3 (Homo sapiens, UniProt P0DMS8); experiment: Displacement of [125I]AB-MECA from human adenosine A3 receptor expressed in CHO cell membranes at 1 uM after 120 mins by scintillation counting method relative to control
T3 sequence (P0DMS8 whole entry, looked up): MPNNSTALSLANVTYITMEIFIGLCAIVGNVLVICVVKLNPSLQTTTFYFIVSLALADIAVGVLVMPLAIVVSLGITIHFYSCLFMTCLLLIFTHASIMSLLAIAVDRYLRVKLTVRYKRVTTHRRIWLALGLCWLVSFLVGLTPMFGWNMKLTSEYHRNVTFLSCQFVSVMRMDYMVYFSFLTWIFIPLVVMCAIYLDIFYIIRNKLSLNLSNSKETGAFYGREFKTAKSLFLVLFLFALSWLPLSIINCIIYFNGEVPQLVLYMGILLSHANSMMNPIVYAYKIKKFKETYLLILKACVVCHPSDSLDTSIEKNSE

[4] = molecular target: T4, Adenosine receptor A1 (Homo sapiens) (UniProt P30542); experiment: Displacement of [3H]DPCPX from human adenosine A1 receptor expressed in CHO cell membranes at 1 uM after 120 mins by scintillation counting method relative to control
T4 sequence (whole entry): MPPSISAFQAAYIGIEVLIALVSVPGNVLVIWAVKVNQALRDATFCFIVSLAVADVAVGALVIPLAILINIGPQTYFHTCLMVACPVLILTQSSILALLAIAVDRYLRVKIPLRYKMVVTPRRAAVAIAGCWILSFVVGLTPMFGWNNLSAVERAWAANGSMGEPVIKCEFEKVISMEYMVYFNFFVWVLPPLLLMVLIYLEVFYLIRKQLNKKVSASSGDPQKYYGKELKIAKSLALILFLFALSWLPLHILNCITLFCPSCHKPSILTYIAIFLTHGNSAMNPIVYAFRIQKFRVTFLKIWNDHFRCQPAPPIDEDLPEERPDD
How it was run: (§2)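 hA1 CHO membranes (50 µg protein) with 1 nM [3H]DPCPX in 50 mM Tris HCl pH 7.4, 120 min at 25 °C. Six to eight antagonist concentrations, or 1 µM for percent inhibition. Nonspecific binding with 1 µM DPCPX. Ki via Cheng–Prusoff, four assays in duplicate, means ± SEM.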

Adenosine receptor A2a [5] = molecular target: T2, Adenosine receptor A2a; experiment: Displacement of [3H]ZM241385 from human adenosine A2A receptor expressed in CHO cell membranes after 60 mins by scintillation counting method; how it was run: as §1
Adenosine receptor A1 = molecular target: T5, Adenosine receptor A1 (Homo sapiens, UniProt P30542); experiment: Displacement of [3H]DPCPX from human adenosine A1 receptor expressed in CHO cell membranes after 120 mins by scintillation counting method; how it was run: as §2
T5 sequence (P30542 whole entry): T4 sequence (whole entry)

Adenosine receptor A3 [6] = molecular target: T3, Adenosine receptor A3; experiment: Displacement of [125I]AB-MECA from human adenosine A3 receptor expressed in CHO cell membranes after 120 mins by scintillation counting method
How it was run: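 hA3 CHO membranes (50 µg protein) with 0.5 nM [125I]AB-MECA in 50 mM Tris HCl, 10 mM MgCl2, 1 mM EDTA, pH 7.4, 120 min at 4 °C. Six to eight ligand concentrations, or 1 µM for percent inhibition. Nonspecific binding with 1 µM AB-MECA; GF/B filtration. Ki by Cheng–Prusoff, four assays in duplicate, means ± SEM.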

Adenosine receptor A3 [7] = molecular target: T3, Adenosine receptor A3; experiment: Antagonist activity at human A3 receptor expressed in CHO cells assessed as inhibition of CI-IB-MECA-mediated inhibition of cAMP production by [3H]cAMP competition binding based scintillation counting method; format: cell-based
How it was run: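 hA3-transfected CHO cells (1 × 10^6/assay) in buffered saline pH 7.4 with adenosine deaminase and Ro 20-1724, preincubated 10 min at 37 °C. Antagonism of 100 nM Cl-IB-MECA inhibition of 1 µM forskolin-stimulated cAMP. cAMP measured by [3H]cAMP protein-binding assay. IC50 by sigmoid nonlinear regression, four independent experiments in triplicate, means ± SEM.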

[8] = molecular target: T6, Adenosine receptor A3 (Rattus norvegicus) (UniProt P28647); experiment: Displacement of [125I]AB-MECA from rat adenosine A3 receptor expressed in HEK293 cell membranes at 1 uM after 120 mins by scintillation counting method relative to control
T6 sequence (whole entry): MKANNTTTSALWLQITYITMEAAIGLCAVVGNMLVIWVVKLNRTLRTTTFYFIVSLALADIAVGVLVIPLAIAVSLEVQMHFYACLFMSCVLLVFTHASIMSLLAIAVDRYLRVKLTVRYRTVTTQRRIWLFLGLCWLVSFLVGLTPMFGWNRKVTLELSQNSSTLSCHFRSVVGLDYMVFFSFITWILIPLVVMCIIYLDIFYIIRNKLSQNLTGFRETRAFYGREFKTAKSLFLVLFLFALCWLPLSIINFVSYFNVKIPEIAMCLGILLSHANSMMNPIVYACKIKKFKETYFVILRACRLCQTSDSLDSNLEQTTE
How it was run: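 rA3 receptor in HEK293 membranes (10 μg protein), 0.5 nM [125I]AB-MECA, 50 mM Tris–HCl, 10 mM MgCl2, 1 mM EDTA, pH 7.4, 120 min at 25 °C. Nonspecific binding with 1 μM AB-MECA; filtration and scintillation counting. Percent inhibition of specific binding at 1 µM.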

inhibition [1] [%]	inhibition (Adenosine receptor A2a [2]) [%]	inhibition (Adenosine receptor A3 [3]) [%]	inhibition [4] [%]	Ki (Adenosine receptor A2a [5]) [nM]	Ki (Adenosine receptor A1) [nM]	Ki (Adenosine receptor A3 [6]) [nM]	IC50 (Adenosine receptor A3 [7]) [nM]	inhibition [8] [%]	Structure (SMILES)
10	21	45	26						Cc1ccc(C(=O)Nc2nccn3cc(-c4ccccc4)nc23)cc1
1	12	5	21						Nc1nccn2cc(-c3ccco3)nc12
1	1		1			121			COc1ccc(-c2cn3ccnc(NC(=O)c4ccccc4)c3n2)cc1
25	1		32			245			O=C(Nc1nccn2cc(-c3ccccc3)nc12)C(c1ccccc1)c1ccccc1
2	1		18			52	163	2	O=C(Nc1nccn2cc(-c3ccccc3)nc12)c1ccccc1
1	3		1			162			COc1ccc(C(=O)Nc2nccn3cc(-c4ccccc4)nc23)cc1
19	34	40	25						O=C(Nc1nccn2cc(-c3ccccc3)nc12)c1ccco1
1	1	22	7						O=C(Nc1nccn2cc(-c3ccco3)nc12)c1ccccc1
13	38	20	28						Nc1nc(-c2ccco2)cn2cc(-c3ccccc3)nc12
22	13	42	24						O=C(Nc1nccn2cc(-c3ccccc3)nc12)c1cccnc1
15	37		46			524			O=C(Cc1ccccc1)Nc1nccn2cc(-c3ccccc3)nc12
2	1		10			67			O=C(Nc1nc(-c2ccccc2)cn2cc(-c3ccccc3)nc12)c1ccco1
1	1	6	1						O=C(Nc1ccccc1)Nc1nccn2cc(-c3ccccc3)nc12

The remaining lines, values behind:

Structure (SMILES)	inhibition [1] [%]	inhibition (Adenosine receptor A2a [2]) [%]	inhibition (Adenosine receptor A3 [3]) [%]	inhibition [4] [%]	Ki (Adenosine receptor A2a [5]) [nM]	Ki (Adenosine receptor A1) [nM]	Ki (Adenosine receptor A3 [6]) [nM]	IC50 (Adenosine receptor A3 [7]) [nM]	inhibition [8] [%]
Nc1nc(-c2ccc(OCc3ccccc3)cc2)cn2cc(-c3ccccc3)nc12	4	1	1	10					
Nc1nc(-c2ccco2)cn2cc(-c3ccco3)nc12	30		38		854	316			
COc1ccc(-c2cn3cc(Br)nc(N)c3n2)cc1	27	11	24	29					
Nc1nc(-c2ccc(Cl)cc2)cn2cc(-c3ccccc3)nc12	2	1	1	3					
Nc1nccn2cc(-c3ccccc3)nc12	30	13	12	30					
Cc1ccc(C(=O)Nc2nc(-c3ccccc3)cn3cc(-c4ccccc4)nc23)cc1	3	1		1			223		
COc1ccc(C(=O)Nc2nc(-c3ccccc3)cn3cc(-c4ccccc4)nc23)cc1	1	8		6			25	73	1
O=C(c1ccc(F)cc1)N(C(=O)c1ccc(F)cc1)c1nc(-c2ccccc2)cn2cc(-c3ccccc3)nc12	3	1	31	1					
COc1ccc(-c2cn3ccnc(N)c3n2)cc1	1	1	1	1					
COc1ccc(-c2cn3cc(-c4ccccc4)nc3c(N)n2)cc1	16	23	23	20					
Nc1nc(-c2cccc(C(=O)O)c2)cn2cc(-c3ccccc3)nc12	3	9	1	7					
COc1ccc(-c2cn3cc(-c4ccccc4)nc(N)c3n2)cc1	1	1	27			524			
COc1ccc(-c2cn3cc(-c4ccccc4)nc(NC(=O)c4ccccc4)c3n2)cc1	1	1		3			312		
O=C(Nc1nc(-c2ccccc2)cn2cc(-c3ccccc3)nc12)c1ccc(Cl)cc1	1	1		1			156		
COc1cccc(-c2cn3cc(-c4ccccc4)nc3c(N)n2)c1	30	24	21	37					
O=C(Nc1nc(-c2ccccc2)cn2cc(-c3ccccc3)nc12)c1ccc(F)cc1	2	1		1			38		
Nc1nc(-c2cccc(NC(=O)Cc3ccccc3)c2)cn2cc(-c3ccccc3)nc12	7	33	8	37					
O=C(Nc1nc(-c2ccccc2)cn2cc(-c3ccccc3)nc12)c1cccs1	4	1		5			185		
Nc1nc(Br)cn2cc(-c3ccccc3)nc12	40	18	14			420			
O=C(c1ccccc1)N(C(=O)c1ccccc1)c1nccn2cc(-c3ccccc3)nc12	3	5		4			64	187	1
O=C(Nc1nc(-c2ccccc2)cn2cc(-c3ccccc3)nc12)c1ccccc1	1	1		1			82	235	2
